The source of these data is publication PMC8897028 (Acta Pharmaceutica Sinica. B, 2021).

The target in one data set is T1, mTRPV3 H426A (Mus musculus, UniProt Q8K424, H426A).
T1 sequence (Q8K424 1-791 H426A): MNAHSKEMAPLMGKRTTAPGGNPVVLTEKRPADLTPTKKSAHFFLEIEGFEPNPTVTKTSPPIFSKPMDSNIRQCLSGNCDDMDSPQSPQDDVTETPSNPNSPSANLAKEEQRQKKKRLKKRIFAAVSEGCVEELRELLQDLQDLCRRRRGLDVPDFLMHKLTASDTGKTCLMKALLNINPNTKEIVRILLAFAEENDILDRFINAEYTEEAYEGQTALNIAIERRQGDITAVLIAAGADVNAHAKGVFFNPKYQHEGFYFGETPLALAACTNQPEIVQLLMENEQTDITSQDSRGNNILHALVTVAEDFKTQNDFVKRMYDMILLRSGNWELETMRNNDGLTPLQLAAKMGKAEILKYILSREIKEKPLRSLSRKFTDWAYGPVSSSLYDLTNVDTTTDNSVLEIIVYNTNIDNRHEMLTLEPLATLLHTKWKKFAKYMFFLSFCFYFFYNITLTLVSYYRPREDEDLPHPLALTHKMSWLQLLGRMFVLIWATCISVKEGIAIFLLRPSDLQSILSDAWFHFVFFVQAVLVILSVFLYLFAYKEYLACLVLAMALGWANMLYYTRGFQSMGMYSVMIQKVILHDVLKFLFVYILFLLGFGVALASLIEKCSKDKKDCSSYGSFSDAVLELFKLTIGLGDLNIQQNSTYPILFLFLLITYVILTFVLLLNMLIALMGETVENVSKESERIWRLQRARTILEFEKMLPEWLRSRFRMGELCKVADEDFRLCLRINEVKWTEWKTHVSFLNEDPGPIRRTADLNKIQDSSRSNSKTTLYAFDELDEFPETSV
As to the kind of experiment: whole-cell patch-clamp of mTRPV3 H426A mutant in HEK293 cells. It counts as cell-based. The procedure, abridged: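 The sequence-confirmed site-directed mTRPV3 mutant was transiently expressed in HEK293 cells, and EGFP-positive cells were recorded whole-cell 18 h post-transfection. Cells were held at 0 mV with 500-ms ramps from −100 to +100 mV every 2 s, at 22–24 °C. Compounds were diluted in perfusion solution.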
On the technique in general: In patch-clamp work, channel activity is measured electrically.

The target of another data set is T2, hTRPV3 (Homo sapiens, UniProt Q8NET8).
T2 sequence (Q8NET8 1-790): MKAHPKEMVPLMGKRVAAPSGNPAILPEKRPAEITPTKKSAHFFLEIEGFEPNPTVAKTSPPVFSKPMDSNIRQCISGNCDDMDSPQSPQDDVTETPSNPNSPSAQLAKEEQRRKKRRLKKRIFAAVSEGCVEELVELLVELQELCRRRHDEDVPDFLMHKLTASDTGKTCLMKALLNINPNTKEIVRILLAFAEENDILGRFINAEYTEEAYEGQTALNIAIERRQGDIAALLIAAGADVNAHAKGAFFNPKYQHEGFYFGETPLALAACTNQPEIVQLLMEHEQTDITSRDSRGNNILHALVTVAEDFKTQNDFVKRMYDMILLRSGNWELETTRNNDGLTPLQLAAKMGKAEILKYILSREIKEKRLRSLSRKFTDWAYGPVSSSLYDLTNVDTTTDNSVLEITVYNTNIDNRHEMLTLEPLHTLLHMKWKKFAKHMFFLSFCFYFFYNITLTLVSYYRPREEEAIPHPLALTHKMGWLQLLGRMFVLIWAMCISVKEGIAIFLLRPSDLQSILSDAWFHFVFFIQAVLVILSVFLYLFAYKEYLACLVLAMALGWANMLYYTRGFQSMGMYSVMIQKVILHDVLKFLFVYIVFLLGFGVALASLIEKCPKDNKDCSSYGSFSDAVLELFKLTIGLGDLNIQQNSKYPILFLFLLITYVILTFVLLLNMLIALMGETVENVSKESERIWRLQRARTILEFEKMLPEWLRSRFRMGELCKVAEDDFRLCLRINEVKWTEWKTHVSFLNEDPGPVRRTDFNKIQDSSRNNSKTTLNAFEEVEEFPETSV
Put plainly: inside-out single-channel recordings of HEK293 cells overexpressing hTRPV3. It counts as biochemical. The procedure, abridged:
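Inside-out patches from EGFP-identified HEK293 cells, 18 h after hTRPV3 transfection, used 6–10 MΩ pipettes. Patches were held at 0 mV, then stepped to +80 mV. Currents were sampled at 10 kHz, filtered at 2.9 kHz, at 22–24 °C. All-points histograms were Gaussian-fitted for conductance and mean open probability; n = 4.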

In the next data set the test system is C57BL/6J mice. As to the kind of experiment: ear swelling and chronic pruritus model induced by TRPV3 agonist carvacrol. In kind it is in vivo, mouse. Conditions: 3% carvacrol only; recorded 1 h on day 7. The procedure, abridged:
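Male C57BL/6J mice, 8–10 weeks old, were acclimatised for at least one week at 22 ± 2 °C on a 12 h light/dark cycle. The right ear received topical 3% carvacrol in ethanol/olive oil (4/1, v/v) once daily for 6 days. Test compound (1.0 mmol/L in 50 μL solvent) was applied 30 min after carvacrol; vehicle was solvent with 1% DMSO. Scratching was recorded for 1 h on day 7; n = 6–8 mice per group.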

For data set [1], the system named is HEK293 cells expressing hTRPV3. Put plainly: cell death assay. In kind it is cell-based, human. Particulars: 12 h, n = 4. The procedure, abridged: (§1)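 HEK293 cells 12 h after hTRPV3 transfection, or HaCaT cells, were seeded in six-well plates, randomly split into 6 groups, and treated 12 h in culture medium. Cells were detached with 0.25% trypsin (HEK293 1 min; HaCaT 7 min), centrifuged, and stained 30 min in PBS with Hoechst and PI. Five random fields per group were imaged. Death ratio = PI-labelled over Hoechst-labelled nuclei, averaged over five images; n = 4.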

Data set [2] concerns HaCaT cells. Put plainly: cell death assay. It counts as cell-based, human. Conditions: carvacrol 300 μmol/L alone; 12 h. An outline of the steps: as §1
Data set [3] relates to HEK293 cells expressing hTRPV3. Put plainly: cell proliferation MTT assay, HEK293 cells transfected with hTRPV3. In kind it is cell-based, human. Particulars: carvacrol 300 μmol/L, 24 h. The procedure, abridged:
(§2)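 hTRPV3-transfected HEK293 or HaCaT cells were plated at 5 × 10^3 per well for 24 h, then exposed 24 h to TRPV3 activator and/or inhibitor in culture medium. MTT (5 mg/mL solution) was added for 4 h. Medium was removed, formazan dissolved in DMSO, and absorbance read at 490 nm.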
A general note: Formazan colour is commonly taken as a measure of viable cells.

Data set [4] relates to HaCaT cells. As to the kind of experiment: cell proliferation MTT assay, HaCaT cells. In kind it is cell-based, human. Conditions: carvacrol 300 μmol/L, 24 h. An outline of the steps: as §2
Another data set concerns the target hTRPA1 (Homo sapiens, UniProt O75762). As to the kind of experiment: whole-cell patch-clamp of TRPA1 currents in HEK293 cells. Conditions: ruthenium red 20 μmol/L; current activated by AITC 300 μmol/L. It counts as cell-based. The procedure, abridged: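 Human channel cDNAs were transiently transfected into HEK293 cells with Lipofectamine 2000. EGFP-positive cells were recorded whole-cell 18 h later at 22–24 °C with ~4.0 MΩ fire-polished pipettes. Cells were held at 0 mV with 500-ms ramps from −100 to +100 mV every 2 s. Test compound in perfusion solution was co-applied with agonist, and average current inhibition was summarised; n = 4–6.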

Sequence of hTRPA1 (O75762 whole entry, the tested form may be a part): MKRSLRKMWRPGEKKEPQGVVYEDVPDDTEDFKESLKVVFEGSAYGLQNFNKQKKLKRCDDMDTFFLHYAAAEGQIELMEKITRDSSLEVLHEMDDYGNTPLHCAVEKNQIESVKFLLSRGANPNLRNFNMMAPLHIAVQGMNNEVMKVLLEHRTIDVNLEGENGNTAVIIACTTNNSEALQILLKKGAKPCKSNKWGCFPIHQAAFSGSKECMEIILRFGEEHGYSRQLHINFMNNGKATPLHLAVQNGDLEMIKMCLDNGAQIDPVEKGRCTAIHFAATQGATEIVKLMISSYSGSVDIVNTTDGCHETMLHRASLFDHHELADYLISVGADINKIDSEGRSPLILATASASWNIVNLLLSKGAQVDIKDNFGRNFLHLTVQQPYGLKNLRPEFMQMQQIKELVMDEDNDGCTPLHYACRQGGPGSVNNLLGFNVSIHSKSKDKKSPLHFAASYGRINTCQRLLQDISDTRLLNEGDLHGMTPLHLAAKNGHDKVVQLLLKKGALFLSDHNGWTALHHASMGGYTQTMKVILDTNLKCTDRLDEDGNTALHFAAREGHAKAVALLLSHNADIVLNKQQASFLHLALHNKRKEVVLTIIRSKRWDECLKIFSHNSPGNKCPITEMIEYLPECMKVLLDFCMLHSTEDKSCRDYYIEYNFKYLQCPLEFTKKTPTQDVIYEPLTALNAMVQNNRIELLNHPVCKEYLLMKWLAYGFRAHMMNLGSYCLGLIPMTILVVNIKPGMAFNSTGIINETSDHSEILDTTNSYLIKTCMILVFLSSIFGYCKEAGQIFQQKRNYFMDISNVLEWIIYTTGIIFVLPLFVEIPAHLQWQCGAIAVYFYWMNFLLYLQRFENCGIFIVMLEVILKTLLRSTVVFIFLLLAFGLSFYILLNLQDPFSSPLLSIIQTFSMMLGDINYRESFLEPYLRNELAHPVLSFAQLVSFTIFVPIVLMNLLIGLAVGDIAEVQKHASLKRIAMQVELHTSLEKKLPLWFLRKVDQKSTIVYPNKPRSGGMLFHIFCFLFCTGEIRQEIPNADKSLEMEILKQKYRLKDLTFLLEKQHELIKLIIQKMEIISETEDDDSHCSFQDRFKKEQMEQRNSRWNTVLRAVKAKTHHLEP

For `NCCOB(c1ccccc1)c1ccccc1` [2-APB, 2-aminoethoxydiphenyl borate, reference compound], the “activation of H426A mutant channel” value on mTRPV3 H426A (2-APB 50 μmol/L) is given as “not activated”.
Regarding `Cc1ccc(C(C)C)cc1O` [carvacrol, reference compound], the “increase of channel open probability versus vehicle” value on hTRPV3 (carvacrol 300 μmol/L alone) is “about 90 fold”. At hTRPV3 (carvacrol 300 μmol/L alone), this compound had a single channel conductance of 168.4 ± 2.1 pS. Also, the channel open probability at hTRPV3 (carvacrol 300 μmol/L alone, vehicle control 0.3 ± 0.2%) was 26.9 ± 5.5%. The “number of scratching bouts” value with C57BL/6J mice is reported as 113.0 ± 16.9. Further, the cell death ratio in data set [1] (carvacrol 300 μmol/L alone, vehicle 5.3 ± 0.5%) is listed as 21.1 ± 1.9%; in the data set with HaCaT cells [2] it was 13.0 ± 2.1%. Moreover, the cell proliferation entry (in data set [3]; in the data set with HaCaT cells [4]) was “suppressed the cell proliferation” each time. Besides, the “activation of H426A mutant current” value at mTRPV3 H426A (carvacrol 300 μmol/L) was “activated”.
Consider `N.N.N.N.N.N.N.N.N.N.N.N.N.N.[Cl-].[Cl-].[Cl-].[Cl-].[Cl-].[Cl-].[O-2].[O-2].[Ru+3].[Ru+3].[Ru+4]` [ruthenium red, reference compound], for which the “inhibition of TRPA1 current” value at hTRPA1 was “inhibited”. Besides, the channel open probability at hTRPV3 (RR 20 μmol/L with carvacrol 300 μmol/L, from 26.9 ± 5.5%, n = 4) was 0.5 ± 0.4%. At hTRPV3 (RR 20 μmol/L with carvacrol 300 μmol/L, from 175.2 ± 0.9 pS, n = 4), this compound yielded a single-channel conductance of 122.8 ± 5.5 pS. For the same compound, the cell death ratio in data set [1] (ruthenium red positive control with carvacrol 300 μmol/L) worked out at 14.3 ± 1.7%.
